Values after ≈ are worked out from the molar mass of the structure shown.
Tests used:
[1] = system: HeLa (cervical cancers) cells; experiment: MTT antiproliferative assay, HeLa; format: cell-based, human; settings: for IC50: Homo sapiens, 72 h
Procedure, shortened: (§1)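 Cells from ECACC were grown in MEM with 10% FBS, non-essential amino acids and penicillin-streptomycin, at 37 °C and 5% CO2. Cells were seeded at 5000 per well, left overnight, then exposed to test compound 72 h. MTT was added for 4 h, and formazan was dissolved in DMSO (60 min, 37 °C) and read at 545 nm. Compounds giving >50% inhibition at 10 μM were rerun over 0.1–30 μM for IC50. Two independent experiments used five wells each, with cisplatin as positive control.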

[2] = system: MCF7 (breast cancer) cells; experiment: MTT antiproliferative assay, MCF7; format: cell-based, human; settings: for IC50: MCF-7, MTT, 72 h; for Lipophilic efficiency (LipE = pIC50 – logP): MCF-7
Procedure, shortened: as §1

[3] = Kinetic aqueous solubility; format: physicochemical; settings: PBS buffer, pH 7.4, aqueous buffer, kinetic from dmso stock
Procedure, shortened: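 10 mM DMSO stocks were diluted into PBS pH 7.4 to a 500 μM target and shaken 2 h at room temperature. Samples were vacuum-filtered, diluted with acetonitrile to prevent precipitation, and scanned by UV-vis over 250–500 nm. Concentration was derived from a 3-point calibration at each compound's λmax.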

[4] = system: A2780 (ovarian cancer) cells; experiment: MTT antiproliferative assay, A2780; format: cell-based, human; settings: for Lipophilic efficiency (LipE = pIC50 – logP): A2780; for IC50: Homo sapiens, A2780, 72 h
Procedure, shortened: as §1

[5] = system: MDA-MB-231 (breast cancer) cells; experiment: MTT antiproliferative assay, MDA-MB-231; format: cell-based, human; settings: for IC50: Homo sapiens, MDA-MB-231, 72 h, MDA-MB-231, MTT, 72 h; for Lipophilic efficiency (LipE = pIC50 – logP): MDA-MB-231
Procedure, shortened: as §1

[6] = Intestinal-specific PAMPA; format: in vitro ADME; settings: pH 6.5
Procedure, shortened: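 Donor solutions at nominal 500 μM came from 10 mM DMSO stocks diluted in phosphate donor buffer, pH 6.5. The acceptor buffer held 5% DMSO. The membrane was phosphatidylcholine plus cholesterol in chloroform/dodecane/hexane (5:25:70 v/v). Plates were incubated 4 h at 37 °C, covered. Acceptor UV-vis absorbance was read over 250–500 nm. Pa was calculated by the Wohnsland–Faller equation from acceptor versus equilibrium absorbance at λmax.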

SMILES	Lipophilic efficiency (LipE = pIC50 – logP) [1]	IC50 [1] [µM]	IC50 ([2]; Homo sapiens, MCF7, 72 h) [µM]	Lipophilic efficiency (LipE = pIC50 – logP) [2]	solubility kinetic at 2 h [3] [µM]	Lipophilic efficiency (LipE = pIC50 – logP) [4]	IC50 [4] [µM]	IC50 [5] [µM]	Lipophilic efficiency (LipE = pIC50 – logP) [5]	Papp at 4 h, 500 μM [6] [×10⁻⁶ cm/s]	IC50 [2] [µM]
C[C@@H]1CC[C@@H]([C@@](O)(CNCc2ccccc2)COCc2ccc(F)cc2)[C@H](OCc2ccc(F)cc2)C1 [Compound 44b]	−1.12	3	0.96	−0.63	97 ± 2.8 (≈ 49.4 µg/mL)	−0.97	2.1	2.7	−1.08	23.2 ± 2.7	–
COc1ccc(CNC[C@@](C)(O)[C@@H]2CC[C@@H](C)C[C@H]2OCc2ccccc2)cc1 [Compound 10a]	−0.03	4.3	1.9	0.32	25.7 ± 1 (≈ 10.2 µg/mL)	−0.25	7.3	5.7	−0.15	20.6 ± 1.4	–
C=C(COCc1ccc(F)cc1)[C@@H]1CC[C@@H](C)C[C@H]1OCc1ccc(F)cc1 [Compound 30b]	–	–	–	–	17.6 ± 0.6 (≈ 6.8 µg/mL)	–	–	–	–	–	–
COc1cccc(CNC[C@@](C)(O)[C@@H]2CC[C@@H](C)C[C@H]2OCc2ccccc2)c1 [Compound 11a]	−0.19	6.3	2	0.32	82 ± 2.2 (≈ 32.6 µg/mL)	–	12.5	11.7	–	1.8 ± 0.5	–
C[C@@H]1CC[C@@H]([C@@](O)(CNCc2cccc3ccccc23)COCc2ccccc2)[C@H](OCc2ccccc2)C1 [Compound 41b]	−2.27	2.5	5.7	−2.62	0.5 ± 0.01 (≈ 0.262 µg/mL)	−2.48	4.1	2.6	−2.28	–	–
COc1ccccc1CNC[C@@](C)(O)[C@@H]1CC[C@@H](C)C[C@H]1OCc1ccccc1 [Compound 12a]	−0.05	4.6	4.2	−0.01	270 ± 21 (≈ 107 µg/mL)	−0.26	7.4	12.8	–	49.2 ± 4	–
COc1ccc(CNC[C@](O)(COCc2ccc(F)cc2)[C@@H]2CC[C@@H](C)C[C@H]2OCc2ccc(F)cc2)cc1 [Compound 46a]	−1.33	2.5	< 1	–	88 ± 0.9 (≈ 47.5 µg/mL)	−1.12	1.5	1.9	−1.22	29.5 ± 3.6	0.9
COc1ccc(CNC[C@](O)(COCc2ccc(OC)cc2)[C@@H]2CC[C@@H](C)C[C@H]2OCc2ccc(OC)cc2)cc1 [Compound 52a]	−0.57	2	1.4	−0.43	107 ± 2.6 (≈ 60.3 µg/mL)	−0.40	1.3	1.7	−0.50	23.7 ± 3.8	–
C[C@@H]1CC[C@@H]([C@](O)(CNCc2ccccc2)COCc2ccccc2)[C@H](OCc2ccccc2)C1 [Compound 34a]	−1.16	2.6	2	−1.05	2.8 ± 0.2 (≈ 1.33 µg/mL)	−1.36	4.1	4	−1.35	–	–
C=C(COCc1ccc(OC)cc1)[C@@H]1CC[C@@H](C)C[C@H]1OCc1ccc(OC)cc1 [Compound 30c]	–	24.7	–	–	31.5 ± 1.3 (≈ 12.9 µg/mL)	–	–	–	–	–	–
C[C@@H]1CC[C@@H]([C@@](O)(CNCc2ccccc2)COCc2ccccc2)[C@H](OCc2ccccc2)C1 [Compound 34b]	−1.11	2.3	3.7	−1.32	8 ± 1 (≈ 3.79 µg/mL)	−1.26	3.3	3.4	−1.28	–	–
C=C(C)[C@@H]1CC[C@@H](C)C[C@H]1OCc1ccc(OC)cc1 [Compound 2c]	–	–	–	–	247 ± 2.8 (≈ 67.8 µg/mL)	–	–	–	–	26.1 ± 5.4	–
C[C@@H]1CC[C@@H]([C@](C)(O)CNCc2ccc(F)cc2)[C@H](OCc2ccccc2)C1 [Compound 7a]	–	24.3	20.3	–	2.5 ± 0.1 (≈ 0.964 µg/mL)	–	–	–	–	–	–
C[C@@H]1CC[C@@H]([C@](C)(O)CNCc2cccc3ccccc23)[C@H](OCc2ccccc2)C1 [Compound 13a]	−1.04	5.4	4.3	−0.94	2.1 ± 0.1 (≈ 0.877 µg/mL)	–	13.7	25	–	–	–
C=C(C)[C@@H]1CC[C@@H](C)C[C@H]1OCc1ccc(F)cc1 [Compound 2b]	–	–	–	–	90 ± 4.8 (≈ 23.6 µg/mL)	–	–	–	–	50.7 ± 4.7	–
C[C@@H]1CC[C@@H]([C@](C)(O)CNCc2ccccc2)[C@H](OCc2ccccc2)C1 [Compound 6a]	0.09	2.8	2.3	0.18	3.3 ± 0.01 (≈ 1.21 µg/mL)	0.12	2.6	3.4	0.01	–	–
C[C@@H]1CC[C@@H]([C@](C)(O)CNCc2ccccc2F)[C@H](OCc2ccccc2)C1 [Compound 9a]	−0.09	6.5	8.6	−0.21	1.4 ± 0.02 (≈ 0.54 µg/mL)	–	–	–	–	–	–
C=C(C)[C@@H]1CC[C@@H](C)C[C@H]1OCc1ccccc1 [Compound 2a, O-benzyl isopulegol]	–	–	–	–	1.1 ± 0.01 (≈ 0.269 µg/mL)	–	–	–	–	–	–
C=C(COCc1ccccc1)[C@@H]1CC[C@@H](C)C[C@H]1OCc1ccccc1 [Compound 30a]	–	–	–	–	40.8 ± 5 (≈ 14.3 µg/mL)	–	–	–	–	–	–
C[C@@H]1CC[C@@H]([C@](C)(O)Cn2cnc3ccccc32)[C@H](OCc2ccccc2)C1 [Compound 15a]	–	11.6	7	0.02	38.7 ± 2 (≈ 14.6 µg/mL)	–	12.3	16.7	–	39.3 ± 4.2	–
C[C@@H]1CC[C@@H]([C@](O)(CNCc2cccc3ccccc23)COCc2ccccc2)[C@H](OCc2ccccc2)C1 [Compound 41a]	−2.28	2.6	5.9	−2.64	1 ± 0.03 (≈ 0.524 µg/mL)	−2.57	5	3.6	−2.42	–	–
C[C@@H]1CC[C@@H]([C@](O)(COCc2ccccc2)Cn2ccnc2)[C@H](OCc2ccccc2)C1 [Compound 42b]	–	–	–	–	5.2 ± 0.3 (≈ 2.26 µg/mL)	–	–	–	–	–	–
C[C@@H]1CC[C@@H]([C@@](O)(COCc2ccccc2)Cn2ccnc2)[C@H](OCc2ccccc2)C1 [Compound 42a]	–	–	–	–	7.7 ± 0.7 (≈ 3.35 µg/mL)	–	–	–	–	–	–
C[C@@H]1CC[C@@H]([C@](C)(O)Cn2ccnc2)[C@H](OCc2ccccc2)C1 [Compound 14a]	–	24.5	–	–	4.1 ± 0.7 (≈ 1.35 µg/mL)	–	–	–	–	–	–

— paper PMC11168086 (RSC Advances, 2024)
